From ChEMBL document CHEMBL3045616, “Synthetic pyrazole derivatives as growth inhibitors of some phytopathogenic fungi” (J Agric Food Chem, 2007)

Experiments:
[1] = Ratio of IC50 for photosynthetic electron transport in active intact chloroplast thylakoid membrane of Spinacea oleracea L. leaves to IC50 for Pythium ultimum ATCC 58812
[2] = In vitro inhibition of basal rate of photosynthetic electron transport (Hill reaction) in active intact chloroplast thylakoid membrane of Spinacia oleracea (spinach) leaves assessed as inhibition of light-driven ferricyanide reduction at 5 uM measured at 24 degC at 30 s intervals for 10 min (reference value: 100 +/-3.1%)
Globisporangium ultimum [3] = assay: Antifungal activity against logarithmic phase of Pythium ultimum Trow ATCC 58812 assessed as growth inhibition measured at 5 days post-drug treatment; type: functional, organism-based; conditions: ATCC 58812, 120 h
Procedure, shortened: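 Log-phase mycelium grown on cellophane over PDA (pH 5.6, 26 ± 1 °C) moved to PDA containing compound at 10, 50 and 100 µg mL^-1 final, with 0.1% DMSO in test and control media. Colony diameter was measured daily for 5 days, in triplicate, relative to untreated controls. IC50 came from curves of activity (%) versus log inhibitor concentration.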

Pyricularia grisea [4] = assay: microbe, parasite or virus in culture; type: functional; conditions: ATCC 64413, 120 h, read-out: GI
Pyricularia grisea [5] = assay: microbe, parasite or virus in culture; type: functional; conditions: ATCC 64413, 120 h, read-out: GI; remark: listed apart in the source
Pyricularia grisea [6] = assay: microbe, parasite or virus in culture; type: functional; conditions: ATCC 64413, 120 h, read-out: GI; remark: listed apart in the source
Botrytis cinerea [7] = assay: Antifungal activity against logarithmic phase of Botryotinia fuckeliana ATCC 48339 assessed as growth inhibition at 100 ug/ml measured at 5 days post-drug treatment; type: functional; conditions: ATCC 48339, 120 h, read-out: GI
Procedure, shortened: (§1)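 Log-phase mycelium (from 10 mm stationary-phase disks grown on cellophane over PDA, pH 5.6, 26 ± 1 °C) moved to PDA with compound added from DMSO stock at 45 °C. Final concentrations were 10, 50 or 100 µg mL^-1, with 0.1% DMSO in test and control media. Colony diameter was read daily for 5 days, in triplicate, as % of untreated control.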

Botrytis cinerea [8] = assay: Antifungal activity against logarithmic phase of Botryotinia fuckeliana ATCC 48339 assessed as growth inhibition at 50 ug/ml measured at 5 days post-drug treatment; type: functional; conditions: ATCC 48339, 120 h, read-out: GI; procedure, shortened: as §1
Botrytis cinerea [9] = assay: Antifungal activity against logarithmic phase of Botryotinia fuckeliana ATCC 48339 assessed as growth inhibition at 10 ug/ml measured at 5 days post-drug treatment; type: functional; conditions: ATCC 48339, 120 h, read-out: GI; procedure, shortened: as §1
Globisporangium ultimum [10] = assay: Antifungal activity against logarithmic phase of Pythium ultimum ATCC 58812 assessed as growth inhibition at 100 ug/ml measured at 5 days post-drug treatment; type: functional; conditions: ATCC 58812, 120 h, read-out: GI; procedure, shortened: as §1
Globisporangium ultimum [11] = assay: Antifungal activity against logarithmic phase of Pythium ultimum ATCC 58812 assessed as growth inhibition at 50 ug/ml measured at 5 days post-drug treatment; type: functional; conditions: ATCC 58812, 120 h, read-out: GI; procedure, shortened: as §1
Globisporangium ultimum [12] = assay: Antifungal activity against logarithmic phase of Pythium ultimum ATCC 58812 assessed as growth inhibition at 10 ug/ml measured at 5 days post-drug treatment; type: functional; conditions: ATCC 58812, 120 h, read-out: GI; procedure, shortened: as §1

Cc1c(C(=O)O)c(C(=O)NC(C)(C)C)nn1-c1ccc(Cl)cc1
Ratio IC50 [1]: 25 | IC50 [2]: 950 µM | IC50 (Globisporangium ultimum [3]): 38 µM | inhibition of growth at 100 µg/mL (Pyricularia grisea [4]): 33.2% | inhibition of growth at 50 µg/mL (Pyricularia grisea [5]): 31.5% | inhibition of growth at 10 µg/mL (Pyricularia grisea [6]): 20.9% | inhibition of growth at 100 µg/mL (Botrytis cinerea [7]): 49.9% | inhibition of growth at 50 µg/mL (Botrytis cinerea [8]): 49.3% | inhibition of growth at 10 µg/mL (Botrytis cinerea [9]): 45.6% | inhibition of growth at 100 µg/mL (Globisporangium ultimum [10]): 69.3% | inhibition of growth at 50 µg/mL (Globisporangium ultimum [11]): 69.3% | inhibition of growth at 10 µg/mL (Globisporangium ultimum [12]): 47.2%
